Experimental data from ChEMBL document CHEMBL1130282, “Syntheses and structure-activity relationships of taxoids derived from 14 beta-hydroxy-10-deacetylbaccatin III” (J Med Chem, 1997).

Columns and labels:
MCF7R = assay: Growth inhibition of human mammary carcinoma 180 fold resistant to doxorubicin (MCF-7-R) cell line; format: functional, cell-based
A549 = assay: Growth inhibition of human non-small-lung carcinoma (A549) cell line; format: functional, cell-based
A121 = assay: Growth inhibition of human ovarian carcinoma (A121) cell line; format: functional, cell-based
Summary of the method: (§1)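 Cells seeded at 400/well, attached overnight, grown in RPMI-1640 with 5% fetal bovine serum and 5% Nu Serum. Taxanes in DMSO, diluted in medium, 72 h exposure, triplicate wells. Fixed with ice-cold 50% TCA (1 h, 4 °C), stained with 0.4% sulforhodamine B, dye dissolved in 10 mM Tris (pH 10.5), OD 570 nm. IC50 from sigmoid-Emax nonlinear regression, weighted by reciprocal squared predicted effect.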

HT-29 = assay: Growth inhibition of human colon carcinoma (HT-29) cell line; format: functional, cell-based; summary of the method: as §1
MCF7 = assay: Growth inhibition of human mammary carcinoma (MCF-7) cell line; format: functional, cell-based; summary of the method: as §1
[1] = Ratio of growth inhibition (IC50) of MCF7-R / MCF-7 cell lines; format: functional, Homo sapiens

| IC50 (MCF7R) | IC50 (A549) | IC50 (HT-29) | IC50 (MCF7) | Compound | IC50 (A121) | Ratio [1] |
| --- | --- | --- | --- | --- | --- | --- |
| > 1000 nM | – | – | – | CC(=O)O[C@@]12CO[C@@H]1C[C@H](O)[C@@]1(C)C(=O)[C@H](O)C3=C(C)[C@@H](OC(=O)[C@H](O)[C@@H](NC(=O)OC(C)(C)C)c4ccccc4)[C@H](O)[C@@](O)([C@@H](OC(=O)c4ccccc4)C12)C3(C)C (stereo not given in full) | – | – |
| 33 nM | 0.6 nM | 1.2 nM | 0.4 nM | CC(=O)O[C@@]12COC1C[C@H](O)[C@@]1(C)C(=O)[C@H](OC(=O)N(C)C)C3=C(C)[C@@H](OC(=O)[C@H](O)[C@H](C=C(C)C)NC(=O)OC(C)(C)C)[C@@H]4OC(=O)O[C@]4([C@@H](OC(=O)c4ccccc4)C21)C3(C)C (stereo not given in full) | 0.7 nM | 83 |
| 49 nM | 0.5 nM | 0.6 nM | 0.5 nM | CC(=O)O[C@H]1C(=O)[C@@]2(C)C([C@H](OC(=O)c3ccccc3)[C@]34OC(=O)O[C@H]3[C@H](OC(=O)[C@H](O)[C@@H](NC(=O)OC(C)(C)C)c3ccco3)C(C)=C1C4(C)C)[C@]1(OC(C)=O)COC1C[C@@H]2O (stereo not given in full) | 0.4 nM | 96 |
| 135 nM | 0.5 nM | 0.6 nM | 0.5 nM | CC(=O)O[C@@]12COC1C[C@H](O)[C@@]1(C)C(=O)[C@H](O)C3=C(C)[C@@H](OC(=O)[C@H](O)[C@@H](NC(=O)OC(C)(C)C)c4ccco4)[C@@H]4OC(=O)O[C@]4([C@@H](OC(=O)c4ccccc4)C21)C3(C)C (stereo not given in full) | 0.4 nM | 270 |
| 321 nM | 18 nM | 16 nM | 3.2 nM | CCCCCC(=O)N[C@@H](C=C(C)C)[C@@H](O)C(=O)O[C@@H]1C(C)=C2[C@@H](OC(=O)C3CC3)C(=O)[C@@]3(C)C([C@H](OC(=O)c4ccccc4)[C@@]4(OC(=O)O[C@@H]14)C2(C)C)[C@]1(OC(C)=O)COC1C[C@@H]3O (stereo not given in full) | 12 nM | 100 |
| 265 nM | 4.4 nM | 3.8 nM | 4.2 nM | CCC[C@H](NC(=O)OC(C)(C)C)[C@@H](O)C(=O)O[C@@H]1C(C)=C2[C@@H](O)C(=O)[C@@]3(C)C([C@H](OC(=O)c4ccccc4)[C@@]4(OC(=O)O[C@@H]14)C2(C)C)[C@]1(OC(C)=O)COC1C[C@@H]3O (stereo not given in full) | 2.1 nM | 92 |
| 137 nM | 25 nM | 28 nM | 2.1 nM | C/C=C/C(=O)O[C@H]1C(=O)[C@@]2(C)C([C@H](OC(=O)c3ccccc3)[C@]34OC(=O)O[C@H]3[C@H](OC(=O)[C@H](O)[C@H](C=C(C)C)NC(=O)CCCCC)C(C)=C1C4(C)C)[C@]1(OC(C)=O)COC1C[C@@H]2O (stereo not given in full) | 17 nM | 65 |
| > 1000 nM | 33 nM | 24 nM | 11 nM | CC(=O)O[C@@]12COC1C[C@H](O)[C@@]1(C)C(=O)[C@H](O)C3=C(C)[C@@H](OC(=O)[C@H](O)[C@@H](NC(=O)c4ccccc4)c4ccccc4)[C@@H]4OC(=O)O[C@]4([C@@H](OC(=O)c4ccccc4)C21)C3(C)C (stereo not given in full) | 105 nM | – |
| 543 nM | 2.1 nM | 1.8 nM | 1.8 nM | CC(=O)O[C@@]12COC1C[C@H](O)[C@@]1(C)C(=O)[C@H](O)C3=C(C)[C@@H](OC(=O)[C@H](O)[C@@H](NC(=O)OC(C)(C)C)c4ccccc4)[C@@H]4OC(=O)O[C@]4([C@@H](OC(=O)c4ccccc4)C21)C3(C)C (stereo not given in full) | 6.2 nM | 302 |
| > 1000 nM | 51 nM | 52 nM | 48 nM | CC(=O)O[C@@]12COC1C[C@H](O)[C@@]1(C)C(=O)[C@H](O)C3=C(C)[C@@H](OC(=O)[C@H](O)[C@H](CC(C)(C)C)NC(=O)OC(C)(C)C)[C@@H]4OC(=O)O[C@]4([C@@H](OC(=O)c4ccccc4)C21)C3(C)C (stereo not given in full) | 106 nM | – |
| 295 nM | 5.5 nM | 5.1 nM | 1.7 nM | CCCCCC(=O)N[C@@H](C=C(C)C)[C@@H](O)C(=O)O[C@@H]1C(C)=C2[C@@H](OC(=O)N(C)C)C(=O)[C@@]3(C)C([C@H](OC(=O)c4ccccc4)[C@@]4(OC(=O)O[C@@H]14)C2(C)C)[C@]1(OC(C)=O)COC1C[C@@H]3O (stereo not given in full) | 4.8 nM | – |
| 385 nM | 1.8 nM | 3.4 nM | 2.7 nM | CC(=O)O[C@@]12COC1C[C@H](O)[C@@]1(C)C(=O)[C@H](O)C3=C(C)[C@@H](OC(=O)[C@H](O)[C@H](CC(C)C)NC(=O)OC(C)(C)C)[C@@H]4OC(=O)O[C@]4([C@@H](OC(=O)c4ccccc4)C21)C3(C)C (stereo not given in full) | 1 nM | – |
| > 1000 nM | 389 nM | 157 nM | 13 nM | CCCCCC(=O)N[C@@H](c1ccccc1)[C@@H](O)C(=O)O[C@@H]1C(C)=C2[C@@H](O)C(=O)[C@@]3(C)C([C@H](OC(=O)c4ccccc4)[C@@]4(OC(=O)O[C@@H]14)C2(C)C)[C@]1(OC(C)=O)COC1C[C@@H]3O (stereo not given in full) | 330 nM | – |
| 201 nM | 4.7 nM | 4.8 nM | 4.6 nM | CCC[C@H](NC(=O)OC(C)(C)C)[C@@H](O)C(=O)O[C@@H]1C(C)=C2[C@@H](OC(C)=O)C(=O)[C@@]3(C)C([C@H](OC(=O)c4ccccc4)[C@@]4(OC(=O)O[C@@H]14)C2(C)C)[C@]1(OC(C)=O)COC1C[C@@H]3O (stereo not given in full) | 2.3 nM | 44 |
| 17 nM | 0.5 nM | 1.5 nM | 0.4 nM | C/C=C/C(=O)O[C@H]1C(=O)[C@@]2(C)C([C@H](OC(=O)c3ccccc3)[C@]34OC(=O)O[C@H]3[C@H](OC(=O)[C@H](O)[C@H](C=C(C)C)NC(=O)OC(C)(C)C)C(C)=C1C4(C)C)[C@]1(OC(C)=O)COC1C[C@@H]2O (stereo not given in full) | 0.8 nM | 43 |
